Series [1] is described as follows: Selectivity index, ratio of CC50 against human HuH7 cells to EC50 against dengue virus 2. Type of series: toxicity, cell-based, Huh-7. The settings on record: read-out: Ratio CC50/EC50.
A short description of series [2]: Cytotoxicity against human HuH7 cells after 72 hrs by MTS assay. Type of series: cell-based, Huh-7.
The test system of series [3] is dengue virus type 2. Description: Antiviral activity against dengue virus 2 infected in human HuH7 cells after 72 hrs by Western blot and ECL detection based assay. The settings on record: Huh-7, 72 h. Type of series: functional, organism-based. A digest of the protocol: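 Huh-7 cells (ATCC) in DMEM with 10% FBS, 1% nonessential amino acids and 1% antibiotic-antimycotic, 37 °C, 5% CO2. Seeded at 5 × 10^4 cells/mL/well for 12–16 h, then infected with DENV-2 strain 16681 at MOI 0.2 for 2 h at 37 °C. Washed with PBS and refed with compound in DMEM–10% FBS. At 72 h p.i., NS2B Western blot with GAPDH loading control and ECL detection. Ribavirin as reference.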

Consider `CC[C@H](C)C(=O)O[C@@H]1[C@@H]2C(=O)[C@](C)(C3CC[C@]4(C)[C@@H](CC(=O)O[C@H]4c4ccoc4)[C@]34O[C@H]24)[C@@H]([C@@H](O)C(=O)OC)C1(C)C` (some centres undefined), for which the selectivity ratio in series [1] was more than 27.7. The molecule further registered a CC50 at 72 h in series [2] of more than 200 µM. The molecule also displayed an EC50 in series [3] of 7.2 µM.

For `C/C=C(\C)C(=O)O[C@@H]1[C@H]2C=C3[C@@H]4CC(=O)O[C@@H](c5ccoc5)[C@]4(C)CC[C@@H]3[C@@](C)(C2=O)[C@@H]([C@@H](OC(C)=O)C(=O)OC)C1(C)C`, the selectivity ratio in series [1] was found to be 13.2. The same molecule yielded a CC50 at 72 h in series [2] of 83 µM. This molecule displayed an EC50 in series [3] of 6.3 µM.

As to `CC1(C)C(=O)C=C[C@]2(C)[C@H]3CC[C@@]4(C)[C@H](c5ccoc5)OC(=O)[C@H]5O[C@]54[C@]3(C)[C@H](O)C[C@@H]12` [DEACETYLGEDUNIN], the selectivity ratio in series [1] was determined as 8.4. In series [2], this molecule showed a CC50 at 72 h of 105 µM. A half-maximal response in series [3] (EC50) required 12.5 µM.

In the case of `C=C1[C@@H]2CC[C@@]3(C)[C@H](c4ccoc4)OC(=O)C[C@]13O[C@H]1CC(=O)C(C)(C)[C@H](CC(=O)OC)[C@]12C` [METHYLANGOLENSATE], the selectivity ratio in series [1] is 27. In series [2], this molecule had a CC50 at 72 h of 116 µM. This molecule also had an EC50 in series [3] of 4.3 µM.

Turning to `NC(=O)c1ncn([C@@H]2O[C@H](CO)[C@@H](O)[C@H]2O)n1` [RIBAVIRIN], in series [1], the selectivity ratio came out at 4.47. The molecule also had an EC50 in series [3] of 12.6 µM.

These data come from ChEMBL document CHEMBL3351709, “Limonoids from the seeds of Swietenia macrophylla with inhibitory activity against dengue virus 2” (J Nat Prod, 2014).
